Results: ChEMBL document CHEMBL1137365, “1,4,5,6-tetrahydropyrrolo[3,4-c]pyrazoles: identification of a potent Aurora kinase inhibitor with a favorable antitumor kinase inhibition profile” (J Med Chem, 2006)
Calls of active or inactive are those of the source. The rule behind the calls is not given here.

How the values were obtained:
[1] = Aqueous solubility at pH 5.5; assay type: physicochemical
How it was run: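 Aqueous solubility measured on the hydrochloride salt at pH 5.5.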

HCT-116 [2] = assay: Antiproliferative activity against HCT116 cells; assay type: functional, cell-based; conditions: Homo sapiens
How it was run: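 HCT-116 human colon carcinoma cells; proliferation IC50 taken from dose-response curves, reported as the mean of at least three independent determinations.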

Aurora kinase A = biological target: T1, Aurora kinase A (Homo sapiens, UniProt O14965); assay: Inhibition of Aurora A kinase
T1 sequence (O14965 whole entry): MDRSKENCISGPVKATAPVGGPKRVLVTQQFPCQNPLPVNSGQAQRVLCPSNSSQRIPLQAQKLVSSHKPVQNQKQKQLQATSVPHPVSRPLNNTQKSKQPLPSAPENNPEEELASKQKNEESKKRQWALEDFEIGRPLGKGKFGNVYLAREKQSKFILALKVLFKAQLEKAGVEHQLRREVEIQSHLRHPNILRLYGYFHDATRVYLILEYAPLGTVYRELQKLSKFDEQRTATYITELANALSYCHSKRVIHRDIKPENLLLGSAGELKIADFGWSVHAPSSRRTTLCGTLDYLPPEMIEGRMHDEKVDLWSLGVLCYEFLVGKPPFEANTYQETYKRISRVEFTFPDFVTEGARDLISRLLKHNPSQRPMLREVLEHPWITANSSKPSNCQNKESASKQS

Aurora kinase B = Aurora kinase B (Homo sapiens, UniProt Q96GD4); assay: Inhibition of Aurora B kinase
Chain of Aurora kinase B (Q96GD4 whole entry): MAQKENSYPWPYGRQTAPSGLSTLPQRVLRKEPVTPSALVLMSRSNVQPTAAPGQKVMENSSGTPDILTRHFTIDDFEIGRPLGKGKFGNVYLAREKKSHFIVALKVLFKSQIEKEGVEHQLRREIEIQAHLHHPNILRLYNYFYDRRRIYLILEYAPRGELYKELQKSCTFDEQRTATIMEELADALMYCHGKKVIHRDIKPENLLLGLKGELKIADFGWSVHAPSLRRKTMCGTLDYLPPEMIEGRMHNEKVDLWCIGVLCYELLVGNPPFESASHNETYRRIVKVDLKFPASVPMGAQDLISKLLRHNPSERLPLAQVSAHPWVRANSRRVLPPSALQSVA
How it was run: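 Biochemical Aurora-B kinase inhibition; IC50 reported as the mean of at least three individual determinations.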

HCT-116 [3] = assay: Cell cycle arrest in HCT116 cells by accumulation at G2/M phase; assay type: functional, cell-based; conditions: Homo sapiens
A2780 = assay: Antiproliferative activity against A2780 cells; assay type: functional, cell-based; conditions: Homo sapiens
HeLa = assay: Antiproliferative activity against HeLa cells; assay type: functional, cell-based; conditions: Homo sapiens
HL-60 [4] = assay: Body weight loss of SCID mouse xenografted with HL60 cells at 30 mg/kg, iv after 5 days; assay type: functional
MCF7 = assay: Antiproliferative activity against MCF7 cells; assay type: functional, cell-based; conditions: Homo sapiens
How it was run: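 IC50 taken from dose-response curves of cell proliferation; each reported value is the mean of three or more independent curves.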

HL-60 [5] = assay: Antitumor activity against HL60 cells xenografted in SCID mouse at 7.5 to 30 mg/kg, iv after 5 days; assay type: functional; conditions: dose mg/kg 7.5-30
How it was run: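 SCID mice carrying HL-60 human tumor xenografts. Dosed iv twice daily for 5 days (bid × 5) at 7.5 to 30 mg/kg. Tumor growth inhibition followed over time.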

HCT-116 [6] = assay: Inhibition of histone h3 phosphorylation in HCT116 cells by Western blot analysis; assay type: functional, cell-based; conditions: Homo sapiens
How it was run: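 HCT-116 cells probed by Western blot for histone H3 phosphorylated at serine 10. α-Tubulin antibody used as the loading control.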

[7] = Terminal half life in CD1 mouse at 10 mg/kg, iv; assay type: ADME, organism-based; parameters: dose 10 mg/kg, route intravenous; conditions: in vivo, read-out: beta t1/2 (converted)
How it was run: (§1)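 Plasma levels followed up to 6 h post-dose. Parameters estimated individually for three mice (M1–M3) and reported as mean and SD.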

[8] = biological target: T2, Tyrosine-protein kinase ZAP-70 (Homo sapiens, UniProt P43403); assay: Inhibition of ZAP70
T2 sequence (P43403 whole entry): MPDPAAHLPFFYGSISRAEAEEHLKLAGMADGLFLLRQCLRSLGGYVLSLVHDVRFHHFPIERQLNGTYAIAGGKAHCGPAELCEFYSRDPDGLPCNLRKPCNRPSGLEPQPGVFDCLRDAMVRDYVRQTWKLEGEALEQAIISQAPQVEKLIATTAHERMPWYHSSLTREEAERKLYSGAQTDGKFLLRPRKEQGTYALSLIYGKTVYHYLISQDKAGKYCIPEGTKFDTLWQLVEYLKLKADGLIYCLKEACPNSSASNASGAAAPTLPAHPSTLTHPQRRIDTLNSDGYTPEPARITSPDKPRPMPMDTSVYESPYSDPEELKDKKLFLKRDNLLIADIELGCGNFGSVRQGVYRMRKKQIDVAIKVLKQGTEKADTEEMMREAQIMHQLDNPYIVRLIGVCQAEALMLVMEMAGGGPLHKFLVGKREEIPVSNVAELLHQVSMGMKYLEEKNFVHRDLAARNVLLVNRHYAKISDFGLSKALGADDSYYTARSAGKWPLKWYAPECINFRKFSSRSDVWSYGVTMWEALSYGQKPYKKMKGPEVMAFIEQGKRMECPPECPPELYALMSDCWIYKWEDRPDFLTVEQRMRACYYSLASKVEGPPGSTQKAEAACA

[9] = biological target: T3, 3-phosphoinositide-dependent protein kinase 1 (Homo sapiens, UniProt O15530); assay: Inhibition of PDK1
T3 sequence (O15530 whole entry): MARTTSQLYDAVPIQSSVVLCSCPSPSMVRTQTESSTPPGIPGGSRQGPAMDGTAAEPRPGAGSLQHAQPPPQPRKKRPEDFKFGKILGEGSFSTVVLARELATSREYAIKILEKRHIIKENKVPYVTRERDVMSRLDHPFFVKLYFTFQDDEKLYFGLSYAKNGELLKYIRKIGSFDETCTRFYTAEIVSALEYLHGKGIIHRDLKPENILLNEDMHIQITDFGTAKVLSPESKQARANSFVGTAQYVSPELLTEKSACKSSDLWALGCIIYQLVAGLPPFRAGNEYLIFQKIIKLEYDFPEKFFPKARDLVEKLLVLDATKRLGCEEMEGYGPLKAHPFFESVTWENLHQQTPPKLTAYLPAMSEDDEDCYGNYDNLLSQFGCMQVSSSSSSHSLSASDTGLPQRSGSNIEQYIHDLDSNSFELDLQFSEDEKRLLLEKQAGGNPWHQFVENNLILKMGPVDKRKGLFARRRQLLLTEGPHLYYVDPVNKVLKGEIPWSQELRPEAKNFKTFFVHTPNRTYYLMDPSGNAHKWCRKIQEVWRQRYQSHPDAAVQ

[10] = AUC in CD1 mouse at 10 mg/kg, iv; assay type: ADME, organism-based; parameters: dose 10 mg/kg, route intravenous; conditions: plasma; how it was run: as §1
[11] = biological target: Vascular endothelial growth factor receptor 3 (Homo sapiens, UniProt P35916); assay: Inhibition of VEGFR3
Chain of Vascular endothelial growth factor receptor 3 (P35916 whole entry): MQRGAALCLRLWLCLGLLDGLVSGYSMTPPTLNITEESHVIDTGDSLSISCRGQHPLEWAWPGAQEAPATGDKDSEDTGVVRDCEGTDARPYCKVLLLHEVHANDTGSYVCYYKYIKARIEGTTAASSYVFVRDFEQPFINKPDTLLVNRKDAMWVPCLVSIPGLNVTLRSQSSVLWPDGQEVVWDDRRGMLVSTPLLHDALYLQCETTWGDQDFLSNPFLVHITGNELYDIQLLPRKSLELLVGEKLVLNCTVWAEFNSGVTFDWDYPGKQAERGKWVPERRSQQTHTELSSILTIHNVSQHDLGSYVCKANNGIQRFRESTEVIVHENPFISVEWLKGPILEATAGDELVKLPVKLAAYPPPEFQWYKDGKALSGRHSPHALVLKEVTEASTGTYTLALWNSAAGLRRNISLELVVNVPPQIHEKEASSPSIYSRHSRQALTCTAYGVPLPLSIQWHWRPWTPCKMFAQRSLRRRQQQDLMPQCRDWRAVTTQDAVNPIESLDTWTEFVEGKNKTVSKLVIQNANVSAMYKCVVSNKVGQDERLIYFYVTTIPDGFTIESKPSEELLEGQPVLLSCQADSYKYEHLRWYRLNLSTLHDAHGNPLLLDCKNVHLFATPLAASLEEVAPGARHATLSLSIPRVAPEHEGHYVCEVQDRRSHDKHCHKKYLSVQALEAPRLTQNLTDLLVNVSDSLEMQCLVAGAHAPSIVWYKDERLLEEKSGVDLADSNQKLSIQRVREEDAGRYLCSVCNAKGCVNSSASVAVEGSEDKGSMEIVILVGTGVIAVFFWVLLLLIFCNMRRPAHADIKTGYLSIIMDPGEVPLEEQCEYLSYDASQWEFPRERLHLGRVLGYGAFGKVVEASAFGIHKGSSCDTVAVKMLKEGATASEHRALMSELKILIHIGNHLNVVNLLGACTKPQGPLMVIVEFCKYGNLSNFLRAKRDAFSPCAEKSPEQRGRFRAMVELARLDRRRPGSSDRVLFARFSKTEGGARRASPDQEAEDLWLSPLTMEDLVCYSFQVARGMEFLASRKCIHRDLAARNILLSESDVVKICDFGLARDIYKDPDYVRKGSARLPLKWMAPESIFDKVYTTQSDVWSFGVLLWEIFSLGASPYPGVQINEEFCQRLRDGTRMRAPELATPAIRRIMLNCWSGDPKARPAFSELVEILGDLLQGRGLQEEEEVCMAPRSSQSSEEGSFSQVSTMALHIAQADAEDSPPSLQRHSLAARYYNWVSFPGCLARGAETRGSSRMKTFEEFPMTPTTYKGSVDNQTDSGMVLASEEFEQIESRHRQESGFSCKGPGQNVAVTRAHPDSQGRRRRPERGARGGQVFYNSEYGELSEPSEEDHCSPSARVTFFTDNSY

[12] = Clearance in CD1 mouse at 10 mg/kg, iv; assay type: ADME, organism-based; parameters: dose 10 mg/kg, route intravenous; conditions: in vivo; how it was run: as §1
[13] = biological target: T4, Serine/threonine-protein kinase SULU (Caenorhabditis elegans, UniProt P46549); assay: Inhibition of SULU
T4 sequence (P46549 whole entry): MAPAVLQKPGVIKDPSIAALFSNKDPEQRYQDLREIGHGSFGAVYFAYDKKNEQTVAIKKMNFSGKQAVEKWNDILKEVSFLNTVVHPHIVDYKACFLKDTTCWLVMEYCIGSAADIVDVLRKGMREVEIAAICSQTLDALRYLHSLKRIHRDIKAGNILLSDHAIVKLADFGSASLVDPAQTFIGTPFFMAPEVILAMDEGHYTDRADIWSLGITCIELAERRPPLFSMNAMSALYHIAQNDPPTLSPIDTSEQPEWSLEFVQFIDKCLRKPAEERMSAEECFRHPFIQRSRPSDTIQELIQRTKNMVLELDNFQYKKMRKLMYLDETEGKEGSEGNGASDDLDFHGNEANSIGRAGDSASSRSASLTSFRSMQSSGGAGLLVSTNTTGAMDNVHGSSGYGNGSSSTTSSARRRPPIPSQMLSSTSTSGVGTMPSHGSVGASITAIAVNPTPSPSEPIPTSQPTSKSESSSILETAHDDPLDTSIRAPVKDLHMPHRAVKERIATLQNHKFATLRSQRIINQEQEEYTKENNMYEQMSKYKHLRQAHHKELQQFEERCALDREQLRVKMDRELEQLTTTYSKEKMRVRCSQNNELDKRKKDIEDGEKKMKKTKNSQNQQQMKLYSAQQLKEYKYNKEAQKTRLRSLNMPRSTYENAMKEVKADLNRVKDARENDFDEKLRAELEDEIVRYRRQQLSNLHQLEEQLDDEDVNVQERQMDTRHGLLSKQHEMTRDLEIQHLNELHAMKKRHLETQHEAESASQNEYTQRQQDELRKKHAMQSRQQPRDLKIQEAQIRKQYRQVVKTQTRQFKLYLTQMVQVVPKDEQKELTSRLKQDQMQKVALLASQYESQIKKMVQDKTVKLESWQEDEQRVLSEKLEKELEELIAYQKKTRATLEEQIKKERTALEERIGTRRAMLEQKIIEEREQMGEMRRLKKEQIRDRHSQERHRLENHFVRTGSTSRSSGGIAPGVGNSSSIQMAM

[14] = Cmax in CD1 mouse at 10 mg/kg, iv; assay type: ADME, organism-based; parameters: dose 10 mg/kg, route intravenous; conditions: in vivo; how it was run: as §1
[15] = Volume of distribution in CD1 mouse at 10 mg/kg, iv; assay type: ADME, organism-based; parameters: dose 10 mg/kg, route intravenous; conditions: in vivo, read-out: Vss; how it was run: as §1
Aurora kinase C = biological target: T5, Aurora kinase C (Homo sapiens, UniProt Q9UQB9); assay: Inhibition of Aurora C kinase
T5 sequence (Q9UQB9 whole entry): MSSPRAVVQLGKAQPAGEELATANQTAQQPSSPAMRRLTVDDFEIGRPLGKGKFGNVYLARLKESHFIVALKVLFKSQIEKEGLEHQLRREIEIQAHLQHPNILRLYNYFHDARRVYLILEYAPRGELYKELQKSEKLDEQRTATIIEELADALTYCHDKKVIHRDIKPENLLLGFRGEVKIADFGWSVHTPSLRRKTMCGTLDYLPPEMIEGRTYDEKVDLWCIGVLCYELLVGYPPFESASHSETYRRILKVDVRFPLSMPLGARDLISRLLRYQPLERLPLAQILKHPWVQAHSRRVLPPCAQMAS

[16] = biological target: T6, Inhibitor of nuclear factor kappa-B kinase subunit beta (Homo sapiens, UniProt O14920); assay: Inhibition of IKK2
T6 sequence (O14920 whole entry): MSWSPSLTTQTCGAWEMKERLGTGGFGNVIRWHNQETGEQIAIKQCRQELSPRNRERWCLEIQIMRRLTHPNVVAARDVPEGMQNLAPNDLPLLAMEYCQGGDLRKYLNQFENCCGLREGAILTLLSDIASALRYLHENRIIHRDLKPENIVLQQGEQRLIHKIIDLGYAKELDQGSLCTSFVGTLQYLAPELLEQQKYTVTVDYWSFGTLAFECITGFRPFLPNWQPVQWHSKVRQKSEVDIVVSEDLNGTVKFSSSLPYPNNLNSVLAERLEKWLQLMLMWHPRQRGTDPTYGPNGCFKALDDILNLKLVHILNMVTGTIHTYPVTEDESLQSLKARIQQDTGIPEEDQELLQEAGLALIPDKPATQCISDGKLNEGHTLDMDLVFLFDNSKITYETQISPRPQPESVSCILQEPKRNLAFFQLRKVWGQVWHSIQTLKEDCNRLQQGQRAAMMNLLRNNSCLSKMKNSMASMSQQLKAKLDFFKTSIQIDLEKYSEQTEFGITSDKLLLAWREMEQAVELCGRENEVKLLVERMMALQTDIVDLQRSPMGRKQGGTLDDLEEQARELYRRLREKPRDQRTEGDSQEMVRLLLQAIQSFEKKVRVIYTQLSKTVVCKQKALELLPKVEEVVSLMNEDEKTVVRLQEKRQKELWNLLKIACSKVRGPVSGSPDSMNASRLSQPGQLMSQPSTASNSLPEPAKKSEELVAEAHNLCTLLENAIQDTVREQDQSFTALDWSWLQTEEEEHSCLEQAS

[17] = biological target: Serine/threonine-protein kinase NIM1 (Homo sapiens, UniProt Q8IY84); assay: Inhibition of NIM1
Chain of Serine/threonine-protein kinase NIM1 (Q8IY84 whole entry): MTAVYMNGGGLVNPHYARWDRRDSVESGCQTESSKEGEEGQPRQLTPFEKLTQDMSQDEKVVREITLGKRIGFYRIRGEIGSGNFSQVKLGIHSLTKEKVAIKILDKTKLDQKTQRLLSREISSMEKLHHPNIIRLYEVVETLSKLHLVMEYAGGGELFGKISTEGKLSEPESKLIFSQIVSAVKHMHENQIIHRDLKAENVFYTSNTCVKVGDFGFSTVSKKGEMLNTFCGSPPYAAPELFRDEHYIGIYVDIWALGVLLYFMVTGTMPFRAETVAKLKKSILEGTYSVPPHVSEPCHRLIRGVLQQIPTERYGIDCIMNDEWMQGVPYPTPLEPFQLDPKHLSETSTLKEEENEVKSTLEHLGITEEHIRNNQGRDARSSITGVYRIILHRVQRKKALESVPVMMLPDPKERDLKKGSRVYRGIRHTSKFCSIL

Row | SMILES | IC50 (HCT-116 [2]) [µM] | IC50 (Aurora kinase A) [µM] | IC50 (Aurora kinase B) [µM] | EC50 (HCT-116 [3]) [µM] | other results
1 | CO[C@@H](C(=O)N1Cc2n[nH]c(NC(=O)c3ccc(N4CCN(C)CC4)cc3)c2C1)c1ccccc1.Cl | – | – | – | – | solubility [1]: > 15 mg/mL
2 | CN1CCN(c2ccc(C(=O)Nc3n[nH]c4c3CN(C(=O)[C@H](F)c3ccccc3)C4)cc2)CC1 | 0.05 | 0.009 | 0.3 | 0.11 | –
3 | CN1CCN(c2ccc(C(=O)Nc3n[nH]c4c3CN(C(=O)Cc3ccccc3)C4)cc2)CC1 | 0.22 | 0.13 | – | 0.5 | –
4 | CO[C@@H](C(=O)N1Cc2[nH]nc(NC(=O)c3ccc(N4CCN(C)CC4)cc3)c2C1)c1ccccc1 [DANUSERTIB] | 0.031 | – | – | 0.08 | IC50 (A2780): 0.028 µM; IC50 (HeLa): 0.14 µM; Activity (HL-60 [4]): 16%; IC50 (MCF7): 0.08 µM; TGI (HL-60 [5]): 98%; Activity (HCT-116 [6]): Active
5 | C[C@@H](C(=O)N1Cc2[nH]nc(NC(=O)c3ccc(N4CCN(C)CC4)cc3)c2C1)c1ccccc1 | 0.021 | 0.024 | 0.099 | 0.1 | –
6 | C[C@H](C(=O)N1Cc2n[nH]c(NC(=O)c3ccc(N4CCN(C)CC4)cc3)c2C1)c1ccccc1 | – | 0.452 | 1.21 | – | –
7 | CO[C@@H](C(=O)N1Cc2n[nH]c(NC(=O)c3ccc(N4CCN(C)CC4)cc3)c2C1)c1ccccc1 [DANUSERTIB] | – | – | – | – | half-life [7]: 1.4 h; IC50 [8]: > 10 µM; IC50 [9]: > 10 µM; AUC [10]: 6.5 µM·h; IC50 [11]: 0.161 µM; clearance [12]: 60 mL/min/kg; IC50 [13]: > 10 µM; Cmax [14]: 9.6 µM; Vd [15]: 3.7 L/kg; IC50 (Aurora kinase C): 0.061 µM; IC50 [16]: > 10 µM; IC50 [17]: > 10 µM
8 | CN1CCN(c2ccc(C(=O)Nc3n[nH]c4c3CN(C(=O)[C@H](O)c3ccccc3)C4)cc2)CC1 | 0.097 | 0.006 | 0.048 | > 0.2 | –
